In ChEMBL document CHEMBL4261598, “Synthesis of novel mono and bis nitric oxide donors with high cytocompatibility and release activity” (Bioorg Med Chem Lett, 2018):
Calls of active or inactive are those of the source. The calls are words filed in the database; no cut-off is given here.

How the values were obtained:
VSMC [1] = experiment: (§1) Cytotoxicity against human VSMC assessed as cell viability at 100 uM after 24 hrs by MTT assay; type: cell-based; conditions: vsmc, 24 h, 100 µM
In short: (§2)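 Human vascular smooth muscle cells incubated 24 h with amidoximes over 0.001 to 100 µM; viability measured (method in Supporting Information). Mean ± SEM of three to four tests, two-way ANOVA.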

Liver = experiment: Induction of NO release in rat liver microsomes assessed as nitrite levels after 10 mins in presence of NADPH and dioxygen by Griess assay; type: functional; conditions: microsome
In short: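 Amidoximes incubated 10 min with rat liver microsomes and NADPH; supernatant nitrite quantified by Griess assay, expressed as nmol NO2-/mg P450. Background from controls lacking microsomes, amidoxime or NADPH, or with parent nitrile, was subtracted. 4-Chlorobenzamidoxime served as reference. Mean ± SEM of three to five independent experiments.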

VSMC [2] = experiment: Induction of NO release in human VSMC assessed as intracellular S-nitrosothiol level at 100 uM after 1 hr by fluorimetric method; type: functional
In short: (§3)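 HVSMC seeded in 6-well plates 48 h before, then incubated 1 h at 37°C with compound (mono-amidoximes and GSNO reference 100 µM, bis-amidoxime 50 µM); controls PBS with 0.1% DMSO. Cells washed and lysed, then RSNO and nitrite quantified immediately by fluorometric 2,3-diaminonaphthalene/N2O3 assay giving naphthotriazole (ex 375, em 415 nm). Mean ± SEM, three independent experiments.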

[3] = as §1; type: cell-based; conditions: VSMC cells, read-out: Activity; in short: as §2
VSMC [4] = experiment: Induction of NO release in human VSMC assessed as intracellular S-nitrosothiol level at 50 uM after 1 hr by fluorimetric method; type: functional; in short: as §3

Compound | Activity (VSMC [1]) | Activity (Liver) | Activity (VSMC [2]) | viability at 24 h, 100 µM [3] [%] | Activity (VSMC [4]) [µM]
N/C(CCCCOc1ccccc1)=N\O | Non-Toxic | Active |  |  | 
N[C@@H](CCC(=O)N[C@@H](CSN=O)C(=O)NCC(=O)O)C(=O)O |  |  | Active |  | 
N/C(=N\O)c1ccc(O)cc1 |  | 2.4 nmol/mg | 0.2 µM | 74.7 | 
N/C(CCCCOc1ccc(/C(N)=N/O)cc1)=N\O | Non-Toxic | Active |  |  | 0.17
COc1ccc(C(=N)NO)cc1 | Non-Toxic | 1.5 nmol/mg | 0.21 µM |  | 
N/C(=N\O)c1ccc(Cl)cc1 |  | 1.3 nmol/mg | 0.03 µM |  | 
